The results in this text go back to BindingDB's records for doi:10.1021/np2003066 (The University of Montana, 2011).

As usually defined, the IC50 is the concentration at which inhibition is half-maximal. A high value points to a need for much substance.

Sequence of Interleukin-1 beta (P01584 117-269 limits assumed): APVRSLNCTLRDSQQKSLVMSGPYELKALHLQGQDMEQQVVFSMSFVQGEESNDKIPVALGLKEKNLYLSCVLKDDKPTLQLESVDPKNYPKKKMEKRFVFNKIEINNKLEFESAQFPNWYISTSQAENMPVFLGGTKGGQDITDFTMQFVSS

The experiment deals with Interleukin-1 beta (Homo sapiens, UniProt P01584). The experiment can be described thus: Induction of IL-1 beta production in LPS-induced human THP-1 cells by ELISA. Put shortly:
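THP-1 cells were differentiated with PMA (1 μg/mL) for 24 h, scraped, pelleted and resuspended at 1.0 × 10^6 cells/mL. They were exposed together to test inhibitor, LPS [20 ng/mL] and TiO2 nanowires (100 μg/ml) for 24 h at 37 °C in a CO2 incubator. IL-1β released was measured by DuoSet ELISA, and IC50 was derived from the post-exposure IL-1β levels.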
For `C=C(C)C1=CC[C@@]2(C)[C@@H](C[C@]3(C)C(=C)[C@@]2(C(=O)OC)C(=O)[C@@](C)(O)C3=O)[C@]1(C)CCC(=O)O`, the IC50 came to 37.8 µM. As for `C=C1[C@@]2(C)C[C@H]3[C@]4(C)CCC(=O)C(C)(C)[C@H]4CC[C@]3(C)[C@]1(C(=O)OC)C(=O)[C@@](C)(O)C2=O`, the figure is 15.5 µM. `CC(=O)N[C@@H](Cc1ccc(O)cc1)C(=O)N[C@H](C(=O)N[C@@H](C)C(=O)N[C@H](C=O)CC(=O)O)C(C)C` displayed an IC50 of 2 µM. `C=C1[C@@]2(C)C[C@@H]3[C@](C)(CC=C4C(C)(C)OC(=O)CC[C@]43C)[C@]1(C(=O)OC)C(=O)[C@@](C)(O)C2=O`: the IC50 is 3.7 µM.

`C=C1[C@@]2(C)C[C@H]3[C@]4(C)CC[C@@H](O)C(C)(C)[C@H]4CC[C@]3(C)[C@]1(C(=O)OC)C(=O)[C@@](C)(O)C2=O`: the midpoint of inhibition, the IC50, lay at 2.7 µM.

`C=C1[C@@]2(C)C[C@H]3[C@]4(C)CCC(=O)OC(C)(C)[C@@H]4CC[C@]3(C)[C@]1(C(=O)OC)C(=O)[C@@](C)(O)C2=O`: half-maximal inhibition (IC50) was put at 34.3 µM. This IC50 is about 13-fold higher than that of the compound before. Consider `C=C1[C@@]2(C)C[C@H]3C(C)=C4CC(=O)OC(C)(C)C4=CC[C@]3(C)[C@]1(C(=O)OC)C(=O)[C@@](C)(O)C2=O` [BERKELEYDIONE], for which the IC50 turned out to be 4.4 µM. This IC50 lies about 7.8-fold lower than the previous one.
